Assay results published in ChEMBL document CHEMBL5678806, “NMS-P937, an orally available, specific small-molecule polo-like kinase 1 inhibitor with antitumor activity in solid and hematologic malignancies” (Mol Cancer Ther, 2012).
Active and inactive are the calls of the source. No cut-off for these calls is given here.

Experiments:
[1] = Inhibition of SULU1 (unknown origin) in presence of [gamma-33P]ATP; design: species or system Homo sapiens
SK-BR-3 = test: Antiproliferative activity against human SK-BR-3 cells assessed as inhibition of cell growth incubated for 72 hrs by cell-titer glo assay; format: functional, cell-based; details: SK-BR-3, 72 h
[2] = Half-life in male cynomolgus monkey at 5 mg/kg, po by LC-MS analysis; format: ADME, organism-based, Macaca fascicularis; details: in vivo
A2780 [3] = test: Induction of cell cycle arrest in human A2780 cells assessed as accumulation of cells at G2/M phase by measuring 4N DNA content incubated for 24 hrs by flow cytometry analysis; details: dose 20-200 nmol/L
[4] = molecular target: Serine/threonine-protein kinase Chk1 (Homo sapiens) (UniProt O14757); test: Inhibition of N-terminal GST-tagged full length human CHK1 expressed in Sf21 cells assessed as residual activity at 0.1 uM relative to control
SAOS-2 = test: Antiproliferative activity against human SAOS-2 cells assessed as inhibition of cell growth incubated for 72 hrs by cell-titer glo assay; format: functional, cell-based; details: SAOS-2, 72 h
Summary of the method: (§1)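 Cells from ATCC or ECACC, kept in supplier-recommended medium with 1% penicillin-streptomycin at 37°C, 5% CO₂. Seeded at 10,000–30,000/cm² (adherent) or 100,000/mL (nonadherent) in medium with 10% fetal calf serum. Dosed after 24 h in duplicate with serial dilutions. Viable cells read by CellTiter-Glo 72 h later. IC50 from sigmoidal fit. At least two independent experiments.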

PANC-1 = test: Antiproliferative activity against human PANC-1 cells assessed as inhibition of cell growth incubated for 72 hrs by cell-titer glo assay; format: functional, cell-based; details: PANC-1, 72 h; summary of the method: as §1
HCT-116 = test: Antitumor activity against human HCT-116 cells xenografted in nu/nu mouse assessed as tumor growth inhibition at 45 mg/kg, iv administered for 3 days relative to control; format: functional; details: HCT-116, 72 h, time 3 day, read-out: TGI
A2780 [5] = test: Induction of cell cycle arrest in human A2780 cells assessed as accumulation of cells in G2/M phase by measuring upregulated PLK1 expression incubated for 24 hrs by Western blotting analysis; format: functional, cell-based; details: dose 0.02-0.2 µmol/L
Summary of the method: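 A2780 ovarian carcinoma cells treated 24 h with a range of concentrations, with DMSO and nocodazole controls. 20 µg protein extract separated by SDS-PAGE and immunoblotted with chemiluminescent detection. Probed for total and phospho-Thr210 PLK1, phospho-Ser10 histone H3, phospho-Thr199 NPM and phospho-Tyr15 CDK1. Total NPM, tubulin and total CDK1 served as loading controls.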

C-33-A = test: Antiproliferative activity against human C-33-A cells assessed as inhibition of cell growth incubated for 72 hrs by cell-titer glo assay; format: functional, cell-based
Summary of the method: (§2)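 Cells seeded 10,000–30,000/cm² (adherent) or 100,000/mL (suspension) in medium with 10% fetal calf serum; after 24 h treated in duplicate with serial dilutions for 72 h. Viable cells read by CellTiter-Glo luminescence; IC50 from sigmoidal fit; at least two independent experiments.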

[6] = Cmax in male cynomolgus monkey at 5 mg/kg, po by LC-MS analysis; format: ADME, organism-based, Macaca fascicularis; details: in vivo
CAMA-1 = test: Antiproliferative activity against human CAMA-1 cells assessed as inhibition of cell growth incubated for 72 hrs by cell-titer glo assay; format: functional, cell-based; details: CAMA-1, 72 h; summary of the method: as §2
[7] = Cmax in Sprague-Dawley rat at 10 mg/kg, po by LC-MS analysis; format: ADME, organism-based; details: in vivo
[8] = molecular target: Dual specificity mitogen-activated protein kinase kinase 6 (Homo sapiens) (UniProt P52564); test: Inhibition of N-terminal maltose binding protein-tagged human MKK6 (4 to end residues) expressed in E. coli assessed as residual activity at 0.1 uM relative to control
TK-10 = test: Antiproliferative activity against human TK-10 cells assessed as inhibition of cell growth incubated for 72 hrs by cell-titer glo assay; format: functional, cell-based; details: TK-10, 72 h
EVSA-T = test: Antiproliferative activity against human EVSA-T cells assessed as inhibition of cell growth incubated for 72 hrs by cell-titer glo assay; format: functional, cell-based; summary of the method: as §2
U2OS = test: Antiproliferative activity against human U2OS cells assessed as inhibition of cell growth incubated for 72 hrs by cell-titer glo assay; format: functional, cell-based
LP-1 = test: Antiproliferative activity against human LP-1 cells assessed as inhibition of cell growth incubated for 72 hrs by cell-titer glo assay; format: functional, cell-based; details: LP-1, 72 h
Summary of the method: (§3)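 Cells seeded at 10,000–30,000/cm² (adherent) or 100,000/mL (nonadherent) in medium with 10% fetal calf serum; after 24 h, treated in duplicate with serial dilutions for 72 h. Viable cell number read by CellTiter-Glo luminescence; IC50 from sigmoidal fit; at least two independent experiments.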

THP-1 = test: Antiproliferative activity against human THP-1 cells assessed as inhibition of cell growth incubated for 72 hrs by cell-titer glo assay; format: functional, cell-based; details: THP-1, 72 h
HT-1080 = test: Antiproliferative activity against human HT-1080 cells assessed as inhibition of cell growth incubated for 72 hrs by cell-titer glo assay; format: functional, cell-based; details: HT-1080, 72 h; summary of the method: as §3
[9] = Oral bioavailability in male cynomolgus monkey at 5 mg/kg by LC-MS analysis; format: ADME, organism-based, Macaca fascicularis; details: in vivo
[10] = molecular target: Serine/threonine-protein kinase ULK3 (Homo sapiens) (UniProt Q6PHR2); test: Inhibition of N-terminal 6His-tagged recombinant human full-length ULK3 expressed in baculovirus infected Sf21 cells assessed as residual activity at 1 uM relative to control
[11] = molecular target: Calcium/calmodulin-dependent protein kinase type II subunit delta (Homo sapiens) (UniProt Q13557); test: Inhibition of recombinant full length human CaMKIIdelta assessed as residual activity at 1 uM relative to control
A2780 [12] = test: Induction of apoptosis in human A2780 cells assessed as PARP cleavage at 0.02 to 0.2 micromol/L incubated for 24 hrs by Western blotting analysis; format: functional, cell-based; details: dose 0.02-0.2 µmol/L
[13] = molecular target: cAMP-dependent protein kinase catalytic subunit PRKX (Homo sapiens) (UniProt P51817); test: Inhibition of N-terminal 6His-tagged recombinant full-length human PrKX expressed in baculovirus infected Sf21 cells assessed as residual activity at 0.1 uM relative to control
[14] = molecular target: Rho-associated protein kinase 1 (Homo sapiens) (UniProt Q13464); test: Inhibition of N-terminal His6-tagged recombinant human ROCK-I (17 to 535 residues) expressed in baculovirus infected Sf21 cells assessed as residual activity at 1 uM relative to control
[15] = molecular target: Eukaryotic elongation factor 2 kinase (Homo sapiens, UniProt O00418); test: Inhibition of EEF2K (unknown origin) in presence of [gamma-33P]ATP
HCC78 = test: Antiproliferative activity against human HCC78 cells assessed as inhibition of cell growth incubated for 72 hrs by cell-titer glo assay; format: functional, cell-based; details: HCC78, 72 h; summary of the method: as §3
[16] = molecular target: Mitotic checkpoint serine/threonine-protein kinase BUB1 (Homo sapiens, UniProt O43683); test: Inhibition of BUB1 (unknown origin) in presence of [gamma-33P]ATP
SF-295 = test: Antiproliferative activity against human SF-295 cells assessed as inhibition of cell growth incubated for 72 hrs by cell-titer glo assay; format: functional, cell-based; details: SF-295, 72 h; summary of the method: as §1

Sequence of Calcium/calmodulin-dependent protein kinase type II subunit delta (Homo sapiens) (Q13557 whole entry): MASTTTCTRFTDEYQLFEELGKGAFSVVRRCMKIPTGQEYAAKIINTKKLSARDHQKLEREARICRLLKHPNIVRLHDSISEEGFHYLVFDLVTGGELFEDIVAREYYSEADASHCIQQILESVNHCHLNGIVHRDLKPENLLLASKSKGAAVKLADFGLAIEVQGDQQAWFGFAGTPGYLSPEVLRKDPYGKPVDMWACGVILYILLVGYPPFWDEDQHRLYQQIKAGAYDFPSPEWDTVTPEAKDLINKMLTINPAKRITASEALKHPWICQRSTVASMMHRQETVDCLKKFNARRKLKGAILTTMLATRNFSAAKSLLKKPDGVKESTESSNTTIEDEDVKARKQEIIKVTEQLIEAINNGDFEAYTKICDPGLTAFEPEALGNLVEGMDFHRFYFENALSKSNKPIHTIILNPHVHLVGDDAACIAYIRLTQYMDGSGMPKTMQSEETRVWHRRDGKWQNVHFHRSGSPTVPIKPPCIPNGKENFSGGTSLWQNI
Sequence of Rho-associated protein kinase 1 (Homo sapiens) (Q13464 2-1354 limits assumed): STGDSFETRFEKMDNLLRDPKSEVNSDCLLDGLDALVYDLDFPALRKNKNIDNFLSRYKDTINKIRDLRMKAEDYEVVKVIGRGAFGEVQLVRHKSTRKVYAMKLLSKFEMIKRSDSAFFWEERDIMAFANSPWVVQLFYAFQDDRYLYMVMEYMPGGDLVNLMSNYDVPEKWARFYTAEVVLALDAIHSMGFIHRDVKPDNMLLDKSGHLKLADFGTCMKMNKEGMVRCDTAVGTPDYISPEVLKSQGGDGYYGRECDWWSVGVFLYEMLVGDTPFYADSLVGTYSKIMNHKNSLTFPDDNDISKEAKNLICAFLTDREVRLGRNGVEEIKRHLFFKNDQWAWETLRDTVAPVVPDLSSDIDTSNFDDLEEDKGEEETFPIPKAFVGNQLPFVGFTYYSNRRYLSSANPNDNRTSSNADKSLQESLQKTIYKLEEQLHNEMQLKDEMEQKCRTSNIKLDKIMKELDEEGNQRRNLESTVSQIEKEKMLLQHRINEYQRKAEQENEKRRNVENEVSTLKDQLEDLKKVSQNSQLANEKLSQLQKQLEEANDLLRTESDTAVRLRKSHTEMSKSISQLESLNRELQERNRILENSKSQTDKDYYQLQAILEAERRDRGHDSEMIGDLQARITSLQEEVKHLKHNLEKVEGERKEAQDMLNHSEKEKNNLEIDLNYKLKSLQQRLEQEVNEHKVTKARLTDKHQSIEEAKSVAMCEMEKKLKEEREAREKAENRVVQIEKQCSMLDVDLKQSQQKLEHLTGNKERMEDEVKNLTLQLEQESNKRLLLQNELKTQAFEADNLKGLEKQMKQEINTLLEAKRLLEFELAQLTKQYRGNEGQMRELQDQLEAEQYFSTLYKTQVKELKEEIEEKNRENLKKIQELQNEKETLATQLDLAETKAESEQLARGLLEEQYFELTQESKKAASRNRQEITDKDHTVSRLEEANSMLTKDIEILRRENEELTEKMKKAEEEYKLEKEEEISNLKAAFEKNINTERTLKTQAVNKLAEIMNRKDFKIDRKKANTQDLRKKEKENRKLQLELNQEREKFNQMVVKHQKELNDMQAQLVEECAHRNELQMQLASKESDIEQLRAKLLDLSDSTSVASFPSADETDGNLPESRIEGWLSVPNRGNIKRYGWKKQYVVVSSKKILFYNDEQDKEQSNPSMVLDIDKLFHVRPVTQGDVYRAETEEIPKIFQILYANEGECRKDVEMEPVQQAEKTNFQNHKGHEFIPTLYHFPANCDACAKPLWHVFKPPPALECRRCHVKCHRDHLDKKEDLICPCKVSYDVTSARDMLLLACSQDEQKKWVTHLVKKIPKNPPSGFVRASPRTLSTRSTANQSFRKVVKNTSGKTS
Sequence of Dual specificity mitogen-activated protein kinase kinase 6 (Homo sapiens) (P52564 whole entry): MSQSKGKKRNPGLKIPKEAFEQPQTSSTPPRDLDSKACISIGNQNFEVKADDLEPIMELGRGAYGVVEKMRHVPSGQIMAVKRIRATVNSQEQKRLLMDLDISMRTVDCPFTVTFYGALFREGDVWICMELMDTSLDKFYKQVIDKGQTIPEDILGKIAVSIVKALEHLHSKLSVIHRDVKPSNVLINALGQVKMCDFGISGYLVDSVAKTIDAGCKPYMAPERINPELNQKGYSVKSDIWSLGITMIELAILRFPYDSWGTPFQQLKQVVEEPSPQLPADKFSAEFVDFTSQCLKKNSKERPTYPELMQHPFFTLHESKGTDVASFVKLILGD
Sequence of Serine/threonine-protein kinase ULK3 (Homo sapiens) (Q6PHR2 whole entry): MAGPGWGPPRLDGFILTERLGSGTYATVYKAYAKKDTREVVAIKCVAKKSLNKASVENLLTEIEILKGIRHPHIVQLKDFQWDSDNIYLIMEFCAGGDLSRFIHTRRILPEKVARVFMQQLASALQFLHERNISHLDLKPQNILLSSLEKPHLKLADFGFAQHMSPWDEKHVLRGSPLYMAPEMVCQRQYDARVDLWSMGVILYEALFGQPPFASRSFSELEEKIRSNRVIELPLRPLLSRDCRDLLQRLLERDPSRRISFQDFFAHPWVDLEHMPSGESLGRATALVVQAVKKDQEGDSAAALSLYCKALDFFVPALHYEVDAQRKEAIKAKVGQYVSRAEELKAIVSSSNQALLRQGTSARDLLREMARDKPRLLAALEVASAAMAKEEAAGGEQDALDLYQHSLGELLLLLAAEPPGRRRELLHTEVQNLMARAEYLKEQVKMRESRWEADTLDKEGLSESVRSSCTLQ
Sequence of Serine/threonine-protein kinase Chk1 (Homo sapiens) (O14757 whole entry): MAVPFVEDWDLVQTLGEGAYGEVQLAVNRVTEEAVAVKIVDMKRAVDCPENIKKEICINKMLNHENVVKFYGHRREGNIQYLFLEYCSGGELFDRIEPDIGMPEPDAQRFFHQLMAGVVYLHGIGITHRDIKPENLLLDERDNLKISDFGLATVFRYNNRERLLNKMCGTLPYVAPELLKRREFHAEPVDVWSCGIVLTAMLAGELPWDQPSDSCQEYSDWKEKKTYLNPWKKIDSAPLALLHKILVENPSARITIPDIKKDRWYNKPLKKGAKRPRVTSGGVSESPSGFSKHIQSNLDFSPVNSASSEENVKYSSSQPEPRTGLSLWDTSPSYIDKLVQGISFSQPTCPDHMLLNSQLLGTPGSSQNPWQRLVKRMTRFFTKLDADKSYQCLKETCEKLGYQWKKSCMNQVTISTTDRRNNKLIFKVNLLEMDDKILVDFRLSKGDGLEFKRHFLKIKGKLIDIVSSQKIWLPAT
Sequence of Mitotic checkpoint serine/threonine-protein kinase BUB1 (O43683 whole entry): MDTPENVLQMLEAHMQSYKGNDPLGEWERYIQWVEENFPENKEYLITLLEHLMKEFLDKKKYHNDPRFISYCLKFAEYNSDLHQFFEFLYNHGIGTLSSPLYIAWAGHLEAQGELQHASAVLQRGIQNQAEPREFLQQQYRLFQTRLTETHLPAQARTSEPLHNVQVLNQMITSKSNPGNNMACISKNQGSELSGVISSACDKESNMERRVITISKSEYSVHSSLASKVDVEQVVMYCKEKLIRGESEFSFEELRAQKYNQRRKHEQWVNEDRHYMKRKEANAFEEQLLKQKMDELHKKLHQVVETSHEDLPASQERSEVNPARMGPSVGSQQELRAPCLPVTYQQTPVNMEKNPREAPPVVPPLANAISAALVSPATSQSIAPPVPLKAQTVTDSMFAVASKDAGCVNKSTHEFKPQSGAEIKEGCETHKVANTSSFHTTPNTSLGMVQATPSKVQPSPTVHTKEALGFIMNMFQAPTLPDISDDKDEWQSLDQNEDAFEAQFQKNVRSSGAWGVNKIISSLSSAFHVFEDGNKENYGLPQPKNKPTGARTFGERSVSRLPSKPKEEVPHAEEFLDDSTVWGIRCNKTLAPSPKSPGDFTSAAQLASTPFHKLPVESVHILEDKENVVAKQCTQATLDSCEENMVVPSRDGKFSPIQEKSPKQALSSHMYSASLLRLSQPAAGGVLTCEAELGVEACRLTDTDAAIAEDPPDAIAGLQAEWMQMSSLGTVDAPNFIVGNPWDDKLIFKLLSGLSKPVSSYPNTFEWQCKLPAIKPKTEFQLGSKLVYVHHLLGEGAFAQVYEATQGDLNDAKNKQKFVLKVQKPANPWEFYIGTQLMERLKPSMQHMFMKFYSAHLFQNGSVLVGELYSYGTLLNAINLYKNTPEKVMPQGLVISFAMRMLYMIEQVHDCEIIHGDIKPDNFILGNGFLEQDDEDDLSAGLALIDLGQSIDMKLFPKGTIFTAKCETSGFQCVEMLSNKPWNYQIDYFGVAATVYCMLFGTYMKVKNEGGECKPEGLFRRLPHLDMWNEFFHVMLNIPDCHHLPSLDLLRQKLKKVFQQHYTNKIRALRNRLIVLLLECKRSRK
Sequence of cAMP-dependent protein kinase catalytic subunit PRKX (Homo sapiens) (P51817 whole entry, the tested form may be a part): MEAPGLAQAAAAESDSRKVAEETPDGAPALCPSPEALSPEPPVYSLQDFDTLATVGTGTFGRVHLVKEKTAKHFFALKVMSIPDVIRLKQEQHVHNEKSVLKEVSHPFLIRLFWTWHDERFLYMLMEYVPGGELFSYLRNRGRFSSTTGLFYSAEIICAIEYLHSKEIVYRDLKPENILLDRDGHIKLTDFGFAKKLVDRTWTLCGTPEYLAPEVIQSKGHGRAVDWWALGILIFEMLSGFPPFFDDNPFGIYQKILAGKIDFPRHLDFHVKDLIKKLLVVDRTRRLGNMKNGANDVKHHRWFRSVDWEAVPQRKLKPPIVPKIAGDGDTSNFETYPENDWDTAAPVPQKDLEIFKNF

Compound `CN1CCN(c2ccc(OC(F)(F)F)c(Nc3ncc4c(n3)-c3c(c(C(N)=O)nn3CCO)CC4)c2)CC1` [ONVANSERTIB] has an IC50 [1] of over 10000 nM, an IC50 (SK-BR-3) of 35 nM and a half-life [2] of 4.2 h. The Activity (A2780 [3]) was “Dose-Dependent Effect”, the Activity [4] was 113% and the IC50 (SAOS-2) was 45 nM. For the same compound, the IC50 (PANC-1) was 184 nM, the inhibition in vivo at 45 mg/kg (HCT-116) was 83% and the Activity (A2780 [5]) was “Dose-Dependent Effect”. It also gave an IC50 (C-33-A) of 61 nM, a Cmax [6] of 1.9 µM and an IC50 (CAMA-1) of 350 nM. For the same compound, the Cmax [7] was 4.2 µM, the Activity [8] was 131% and the IC50 (TK-10) was 1210 nM. It also gave an IC50 (EVSA-T) of 41 nM, an IC50 (U2OS) of 285 nM and an IC50 (LP-1) of 59 nM. It also gave an IC50 (THP-1) of 32 nM, an IC50 (HT-1080) of 59 nM and an F [9] of 35%. The Activity [10] was 127%, the Activity [11] was 74% and the Activity (A2780 [12]) was “Active”. For the same compound, the Activity [13] was 90%, the Activity [14] was 132% and the IC50 [15] was over 10000 nM. For the same compound, the IC50 (HCC78) was 340 nM, the IC50 [16] was over 10000 nM and the IC50 (SF-295) was 386 nM.
